Bioassay records: PubChem BioAssay, several laboratories
core dimer inh – HCV core protein dimerization inhibition; AID 1899; inhibition, % at 5 µM; TR-FRET GST/Flag-core106 dimerization, 1536-well; hit rate 0.33% among 300,000;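 active = inhibition above the mean of all tested compounds plus 3 SD, set per screening campaign, cut at about 45% in these data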
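assay system = GST-tagged and Flag-tagged HCV core protein residues 1-106 | controls = unlabelled core106 and no-GST-core106 wells | incubation = compound-protein-antibody incubation 4 h at 22.5 °C | probe or stimulus = Eu donor and XL665 acceptor anti-tag antibodies | read-out = % inhibition based on acceptor/donor emission ratio | signal = TR-FRET 671 and 617 nm emission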
EBNA-1 inh – blocks EBNA-1 binding to DNA; EBNA-1 DNA binding, fluorescence polarization; hit rate 0.34% among 300,000; inhibition, % at 14.8 µM; AID 1950; in the data active = inhibition above about 28%
ZTA counter – counter-screen for EBNA-1 inhibitors: inhibitors of Epstein-Barr virus ZTA; P03206; inhibition, % at 11 µM; ZTA-DNA binding, fluorescence polarization; hit rate 0.15% among 320,000; in the data active = inhibition above about 33%
Target sequence (P03206 whole entry, looked up): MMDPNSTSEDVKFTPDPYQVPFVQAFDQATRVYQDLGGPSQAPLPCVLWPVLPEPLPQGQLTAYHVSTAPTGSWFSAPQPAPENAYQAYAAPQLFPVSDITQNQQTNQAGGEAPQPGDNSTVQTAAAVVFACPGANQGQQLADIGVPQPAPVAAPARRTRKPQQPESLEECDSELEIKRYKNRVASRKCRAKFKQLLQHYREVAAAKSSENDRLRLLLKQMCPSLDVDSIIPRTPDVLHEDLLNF
ALR inh – inhibitors of human sulfhydryl oxidase ALR | P55789 | purified ALR, DTT oxidation, H2O2 HRP-luminol luminescence | inhibition, % (no concentration beside the values) | hit rate 3.8% among 290,000;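 active = mean replicate inhibition above about 79%, with every replicate also reaching it, limit read from the data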
Target sequence (P55789 whole entry, looked up): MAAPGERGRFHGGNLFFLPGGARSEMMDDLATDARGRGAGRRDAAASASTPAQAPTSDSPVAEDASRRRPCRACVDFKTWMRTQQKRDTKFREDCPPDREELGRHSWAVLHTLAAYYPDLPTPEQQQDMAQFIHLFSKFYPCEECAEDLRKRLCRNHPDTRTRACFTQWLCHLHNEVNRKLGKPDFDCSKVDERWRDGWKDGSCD
NS3 helicase inh – inhibitors of Hepatitis C virus NS3 helicase; hit rate 0.56% among 290,000; inhibition, % at 10.9 µM; NS3 helicase DNA unwinding, Cy5 molecular beacon fluorescence; AID 1800;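 active = inhibition above the mean of all tested compounds plus 3 SD, set per campaign, cut at about 35% in these data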;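 note: 0% = DMSO wells and 100% = thioflavine S control wells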
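System: Hepatitis C virus NS3 helicase domain fragment enzyme | Reagent: Annealed dual-labelled DNA beacon duplex, ATP-started | Compound dosing: 10.9 µM single point, 0.8% DMSO | Incubation: 1 h reaction at 25 °C, ATP-initiated | Technique: Cy5 fluorescence | Evaluation: Percent inhibition from t60/t0 fluorescence ratio | Benchmarks: Low DMSO, high thioflavine S at 110 µM | Replication: Singlicate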
M18AAP inhibitor – PfM18AAP enzyme inhibition | recombinant PfM18AAP, H-Glu-NHMec fluorogenic cleavage | AID 1822 | inhibition, % at 7.35 µM | hit rate 1.2% among 290,000;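 active = inhibition above the campaign mean inhibition over all tested compounds plus 3 SD, cut at about 28% in these data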;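 note: 0% = plate median of test compound wells and 100% = 2 mM ZnCl2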
NS3 hel confirm – confirmation of Hepatitis C virus NS3 helicase inhibitors; AID 1943; NS3 helicase DNA unwinding, Cy5 molecular beacon fluorescence; inhibition, % at 10.9 µM; hit rate 31% among 1,600; shares compounds with NS3 helicase inh;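 active = inhibition above the mean of all tested compounds plus 3 SD, cutoff set per campaign, cut at about 36% in these data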
DNA FID counter – intercalator displacement, NS3 helicase counter-screen | inhibition, % at 7.9 µM | DNA fluorescent intercalator displacement, fluorescence | shares compounds with NS3 helicase inh | hit rate 4% among 1,600; in the data active = inhibition above about 37%;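 note: 0% = vehicle and 100% = reference compound; higher means more displacement of ethidium bromide from the DNA hairpin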
Active calls of the source: *. Shown are actives, neighbours in structure and some others; about 5.2% of the full set was active somewhere.

Screening Cc1c(C(=O)NNC(=S)Nc2ccc(S(N)(=O)=O)cc2)oc2ccccc12 returned core dimer inh -21, EBNA-1 inh 0, ZTA counter -2, ALR inh 99*, NS3 helicase inh 38*, M18AAP inhibitor 19, NS3 hel confirm 6 and DNA FID counter 8.
For Nc1nc(N)nc(-c2cc([N+](=O)[O-])ccc2O)n1 the results were ZTA counter 7 and ALR inh -9.
Cc1ccc(CNc2ccc(N3CCOCC3)cc2)s1 was read as core dimer inh -6, EBNA-1 inh -10, ZTA counter 10, NS3 helicase inh 3 and M18AAP inhibitor 3.
For O=C(CC1SC(=O)N(c2ccccc2)C1=O)Nc1ccc(Br)cc1 (centres undefined) the results were core dimer inh 1, EBNA-1 inh -8, ZTA counter -4, ALR inh 21, NS3 helicase inh 37*, M18AAP inhibitor -10, NS3 hel confirm -9 and DNA FID counter 11.
Screening CCc1c(C)nc(N2CCN(c3ccc(OC)cc3)CC2)[nH]c1=O returned core dimer inh 1, EBNA-1 inh 11, ZTA counter 1, ALR inh -24, NS3 helicase inh 7 and M18AAP inhibitor -10.
CCOC(=O)/C=c1\s/c(=C(\C#N)C(=O)OCC)n(-c2ccccc2)c1=O was read as core dimer inh 11, EBNA-1 inh 6, ZTA counter 5, ALR inh -6, NS3 helicase inh 57*, M18AAP inhibitor 17, NS3 hel confirm -9 and DNA FID counter -10.
Screening O=C(N/N=C/c1ccc(O)cc1)c1cccc(N/N=C/c2ccc(O)cc2)c1 returned core dimer inh -9, EBNA-1 inh 3, ZTA counter -2, NS3 helicase inh 1 and M18AAP inhibitor 21.
Screening COc1ccc(/C=N/NC(=O)c2cc(C34CC5CC(CC(C5)C3)C4)[nH]n2)cc1OC returned core dimer inh 10, EBNA-1 inh 14, ZTA counter 21, ALR inh -30, NS3 helicase inh 2 and M18AAP inhibitor 2.
Cc1ccc2nc3n(c(=O)c2c1)-c1ccccc1C(=O)NC3Cc1ccccc1 (centres undefined) was read as ZTA counter -17 and ALR inh -2.
`COc1ccccc1N1CCN(/N=C/c2cc(OC)c(OC)c(OC)c2)CC1` gave core dimer inh -8, EBNA-1 inh -13, ZTA counter -7, ALR inh 27, NS3 helicase inh -6 and M18AAP inhibitor -5.
Screening CCOC(=O)CC(=O)CSc1nc(-c2ccc3c(c2)OCO3)cc(C(F)(F)F)c1C#N returned core dimer inh -24, EBNA-1 inh -2, ZTA counter 4, ALR inh -4, NS3 helicase inh 37*, M18AAP inhibitor -4, NS3 hel confirm -2 and DNA FID counter 1.
`COc1ccc(C(=O)[C@H]2[C@H]3C(=O)N(c4ccc(C)cc4)C(=O)[C@H]3C3C=CC=NN32)cc1` (some centres undefined) gave core dimer inh 37, EBNA-1 inh 5, ZTA counter 6, ALR inh -6, NS3 helicase inh 60*, M18AAP inhibitor -1, NS3 hel confirm -16 and DNA FID counter -19.
`CC12C(=O)N(c3ccccc3C(=O)O)C(=O)C1C1C=CC2C1` (centres undefined) gave core dimer inh -2, EBNA-1 inh -2, ZTA counter -10, ALR inh 1, NS3 helicase inh -13 and M18AAP inhibitor -11.
For COc1cccc(C2c3[nH]c4ccccc4c3C[C@H]3C(=O)N(CCCOC(C)C)CC(=O)N23)c1 (some centres undefined) the results were core dimer inh 0, EBNA-1 inh 0, ZTA counter -26, ALR inh -19, NS3 helicase inh 85*, M18AAP inhibitor 4, NS3 hel confirm -9 and DNA FID counter -28.
